Assay outcomes from PubChem.
A selection: hits, their analogues and other compounds. The true share with any hit is near 3.1%.
UBC13 polyUb = inhibitors of human UBC13 polyubiquitin chain formation. inhibition, % at 20 µM. TR-FRET. 330,000 compounds, 0.47% hits. AID 485273. P61088; in the data active = inhibition above about 45%, passing the limit was not always enough
Target sequence (P61088 whole entry, looked up): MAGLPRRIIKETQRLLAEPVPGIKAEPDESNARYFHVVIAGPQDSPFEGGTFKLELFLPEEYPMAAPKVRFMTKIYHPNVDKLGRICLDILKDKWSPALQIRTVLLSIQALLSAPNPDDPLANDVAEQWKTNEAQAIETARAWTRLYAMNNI
Apaf-1 inh = blocks human Apaf-1 apoptosome activity. reconstituted apoptosome caspase-3 activity, DEVD-Rh110 fluorescence. 330,000 compounds, 0.71% hits. inhibition, % at 20 µM. AID 489030. O14727; active = inhibition of at least 40% at 20 µM;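 note: plate controls were DMSO wells for no effect and DEVD-CHO caspase inhibitor wells for full effect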
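System: reconstituted apoptosome with Apaf-1, cytochrome c, caspase-9, procaspase-3, dATP; Signal: Rh110 fluorescence intensity; Schedule: 30 min compound preincubation, 50 min activation, room temperature; Reagent: cytochrome c trigger plus (Z-DEVD)2-Rh110 caspase-3 substrate.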
MEKK2 WT-MEK5 = raises or lowers MEK5 binding to wildtype human MEKK2 PB1 domain; 290,000 compounds, 1.1% hits; bead flow cytometry, Alexa488-MEK5 binding to MEKK2 WT; actives lie on both sides; binding response (% of control), % at 10 µM; Q9Y2U5; in the data active = binding response below about 67% or above about 130%
PREPL inhibitor = inhibitors of human prolyl oligopeptidase-like enzyme PREPL; 320,000 compounds, 0.68% hits; Q4J6C6; recombinant PREPL, fluorescence polarization activity-based probe; inhibition, % at 5.96 µM; in the data active = inhibition above about 43%;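 note: 0% = enzyme with DMSO and 100% = wells lacking enzyme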
MEKK2mut PB1 HTS = signal of MEK5 binding to mutant human MEKK2 PB1 domain; bead flow cytometry, Alexa488-MEK5 binding to MEKK2 mutant; percent response, % at 10 µM; 290,000 compounds, 0.35% hits; AID 1530; in the data active = percent response above about 24%, passing the limit was not always enough
MEKK3 PB1 HTS = raises or lowers MEK5 binding to the human MEKK3 PB1 domain; AID 1529; 290,000 compounds, 1.4% hits; Q99759; binding response (% of control), % at 10 µM; bead-based flow cytometry, Alexa488-MEK5 binding to MEKK3; actives lie on both sides; 0 = blocked by unlabeled MEK5, 100 = vehicle;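 active = binding response more than 3 SD above or below the average of its plate-row segment, actives on both sides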;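 note: Alexa488 bead fluorescence after subtracting the streptavidin-only scavenger bead signal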
MEKK2wt confirm = raises or lowers MEK5 binding to wildtype human MEKK2, retest. AID 1892. shares compounds with MEKK3 PB1 HTS. bead flow cytometry, Alexa488-MEK5 binding to MEKK2 WT; actives lie on both sides. 5,900 compounds, 2.4% hits. binding response (% of control), % at 10 µM; in the data active = binding response below about 16% or above about 210%; inactive = in between
MEKK2mut-MEK5 = signal of MEK5 binding to mutant human MEKK2, retest; percent response, % at 10 µM; AID 1893; shares compounds with MEKK3 PB1 HTS; 5,900 compounds, 2% hits; bead flow cytometry, Alexa488-MEK5 binding to MEKK2 mutant; in the data active = percent response mostly above about 71%, no sharp cut-off; inactive = mostly below about 38%;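 note: higher means compound restores mutant binding toward wildtype level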
MEKK3 confirm = confirmation of inhibitors of MEK5 binding to human MEKK3; 5,900 compounds, 1.8% hits; binding response (% of control), % at 10 µM; shares compounds with MEKK3 PB1 HTS; bead flow cytometry, Alexa488-MEK5 binding to MEKK3; hits give low values;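 active = binding response below 72% of control, or above a set upper limit, though filed actives all read lower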;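 note: 100% = DMSO only wells and 0% = binding blocked by excess unlabeled MEK5; lower values mean stronger disruption of MEK5 binding to MEKK3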
* hit, by the source's call; ! = not active in a repeat; [ ] = dose if it differs, or a comment.

CCN(CC)CCN(Cc1cc2cc3c(cc2[nH]c1=O)OCO3)C(=S)NCCCN(C)C was read as UBC13 polyUb 3, Apaf-1 inh 6, MEKK2 WT-MEK5 119, PREPL inhibitor 17, MEKK2mut PB1 HTS 9 and MEKK3 PB1 HTS 107.
CCOC(=O)C(=O)Nc1ccccc1C(=O)NCc1ccccc1 was read as UBC13 polyUb 5, Apaf-1 inh 3, MEKK2 WT-MEK5 98, PREPL inhibitor -5, MEKK2mut PB1 HTS -1 and MEKK3 PB1 HTS 101.
Screening Cc1cccc([N+](=O)[O-])c1NC(=O)COC(=O)c1nc2nccc(C)n2n1 returned UBC13 polyUb -3, Apaf-1 inh 3 and PREPL inhibitor 1.
O=C(N/N=C/c1ccc(OC(=O)c2ccco2)cc1)c1ccc[n+]([O-])c1 was read as UBC13 polyUb 4, Apaf-1 inh -9 and PREPL inhibitor 5.
`Cc1cccc(Cn2cnc3ccccc32)c1` gave UBC13 polyUb 13, Apaf-1 inh -10, MEKK2 WT-MEK5 109, PREPL inhibitor -6, MEKK2mut PB1 HTS 4 and MEKK3 PB1 HTS 101.
For CCc1c(OC(C)=O)c2ccccc2n(C)c1=O the results were UBC13 polyUb 4, Apaf-1 inh 7, MEKK2 WT-MEK5 101, PREPL inhibitor 18, MEKK2mut PB1 HTS -1 and MEKK3 PB1 HTS 100.
`CC(C)(C)CN1CCNC(=O)C1CC(=O)NCCc1ccccc1F` (centres undefined) gave UBC13 polyUb 7, Apaf-1 inh 10, MEKK2 WT-MEK5 110, PREPL inhibitor 7, MEKK2mut PB1 HTS 1 and MEKK3 PB1 HTS 100.
`CCCN1CCN(CCCNC(=O)c2cc3c(=O)[nH]c4ccc(C)cc4c3s2)CC1` gave UBC13 polyUb 18, Apaf-1 inh 1, MEKK2 WT-MEK5 75, PREPL inhibitor -15, MEKK2mut PB1 HTS -9, MEKK3 PB1 HTS 67*[inhibitor], MEKK2wt confirm 108, MEKK2mut-MEK5 -4 and MEKK3 confirm 101.
For CCc1ccc(OCC(=O)NC(=S)Nc2ccc(F)cc2)c(Br)c1 the results were UBC13 polyUb -9, Apaf-1 inh -7, MEKK2 WT-MEK5 57, PREPL inhibitor 3, MEKK2mut PB1 HTS -13, MEKK3 PB1 HTS 53*[inhibitor], MEKK2wt confirm 98, MEKK2mut-MEK5 -8 and MEKK3 confirm 97.
`COCC(=O)N(C)c1nnc(-c2cnccn2)s1` gave UBC13 polyUb 5, Apaf-1 inh 5, MEKK2 WT-MEK5 -1.0*[inhibitor], PREPL inhibitor 0, MEKK2mut PB1 HTS -27, MEKK3 PB1 HTS 0.0*[inhibitor], MEKK2wt confirm 103, MEKK2mut-MEK5 1 and MEKK3 confirm 101.
Screening CC(C)(C=O)C1=CC(=O)c2ccccc2C1=O returned MEKK2 WT-MEK5 105, PREPL inhibitor 2, MEKK2mut PB1 HTS 1, MEKK3 PB1 HTS 154*, MEKK2wt confirm 96, MEKK2mut-MEK5 -2 and MEKK3 confirm 99.
`Cc1ccc(/C=N/NC(=O)c2cccc(NC(=O)c3ccccc3Cl)c2)o1` gave UBC13 polyUb -14, Apaf-1 inh 11, MEKK2 WT-MEK5 99, PREPL inhibitor -9, MEKK2mut PB1 HTS -2 and MEKK3 PB1 HTS 104.
For COc1ccc(/C=C/C(=O)NCCn2c(C)cc3ccccc32)cc1OC the results were UBC13 polyUb 4, Apaf-1 inh 9, MEKK2 WT-MEK5 83, PREPL inhibitor -3, MEKK2mut PB1 HTS 5, MEKK3 PB1 HTS 67*[inhibitor], MEKK2wt confirm 110, MEKK2mut-MEK5 11 and MEKK3 confirm 103.
For Nc1ccccc1Nc1cc(-c2ccccc2)nn1-c1cccc(Cl)c1 the results were UBC13 polyUb -8, Apaf-1 inh -2, MEKK2 WT-MEK5 113, PREPL inhibitor 4, MEKK2mut PB1 HTS 1, MEKK3 PB1 HTS 141*, MEKK2wt confirm 109, MEKK2mut-MEK5 2 and MEKK3 confirm 102.
Screening Cc1cc2cc(CNC(=O)c3cccc([N+](=O)[O-])c3)ccc2n1C returned UBC13 polyUb 1, Apaf-1 inh 11, MEKK2 WT-MEK5 87, PREPL inhibitor 20, MEKK2mut PB1 HTS 5, MEKK3 PB1 HTS 72*[inhibitor], MEKK2wt confirm 109, MEKK2mut-MEK5 9 and MEKK3 confirm 101.
For O=C(O)C(c1ccccc1)N1C(=O)/C(=C\c2ccc(-c3ccc(Br)cc3)o2)SC1=S (centres undefined) the results were UBC13 polyUb -76, Apaf-1 inh 27, MEKK2 WT-MEK5 65*[inhibitor], MEKK2mut PB1 HTS -14, MEKK3 PB1 HTS 87, MEKK2wt confirm 76, MEKK2mut-MEK5 -10 and MEKK3 confirm 94.
`Cc1ccnn1CCC(=O)O` gave UBC13 polyUb -5, Apaf-1 inh 0, MEKK2 WT-MEK5 113, PREPL inhibitor 16, MEKK2mut PB1 HTS 29, MEKK3 PB1 HTS 129*, MEKK2wt confirm 102, MEKK2mut-MEK5 3 and MEKK3 confirm 102.
`Cc1ccc(NC(=O)COC(=O)Cc2ccsc2)cc1S(=O)(=O)N(C)C` gave UBC13 polyUb 10, Apaf-1 inh -9, MEKK2 WT-MEK5 83, PREPL inhibitor 8, MEKK2mut PB1 HTS -20 and MEKK3 PB1 HTS 85.
Screening N#Cc1cc([N+](=O)[O-])ccc1NC(=O)CSc1n[nH]c(=O)[nH]c1=O returned UBC13 polyUb -11, Apaf-1 inh 1 and PREPL inhibitor 10.
Screening O=[N+]([O-])c1cccc(-c2nc3ccc([N+](=O)[O-])cc3[nH]2)c1 returned UBC13 polyUb -1, Apaf-1 inh 14, MEKK2 WT-MEK5 113, PREPL inhibitor 18, MEKK2mut PB1 HTS 1, MEKK3 PB1 HTS 128*, MEKK2wt confirm 104, MEKK2mut-MEK5 4 and MEKK3 confirm 95.
Screening Cc1cccc(CN2CCN(CC(=O)NCCCN3CCN(c4ccc(F)cc4)CC3)C2=O)c1 returned UBC13 polyUb 30, Apaf-1 inh -9, MEKK2 WT-MEK5 180*, PREPL inhibitor 31, MEKK2mut PB1 HTS 34, MEKK3 PB1 HTS 111, MEKK2wt confirm 146, MEKK2mut-MEK5 25 and MEKK3 confirm 108.
